We go through 1 compound from ChEMBL document CHEMBL4033800, “Further Developments of the Phenyl-Pyrrolyl Pentane Series of Nonsteroidal Vitamin D Receptor Modulators as Anticancer Agents” (J Med Chem, 2018).

The subject of series [1] is MCF7. The series can be described thus: Induction of apoptosis in human MCF7 cells assessed as viable cells at 1 uM after 24 hrs by Annexin V-FITC/propidium iodide-staining based flow cytometry (reference value: 98.2%). The format is functional. The settings on record: MCF7, 24 h, read-out: Activity. In general terms: A flow cytometer gives signals particle by particle.

Series [2] in a line: Drug uptake in human MCF7 cells at 1 uM after 10 mins by HPLC analysis. Format: ADME, cell-based. Conditions: mcf7, 10 min. The essentials: (§1)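 MCF7 cells were given 1 µM compound in medium with 10% FBS for 10 or 30 min. Cells and medium were extracted separately with chloroform/methanol (3:1, v/v) and analysed by HPLC. Mean ± SEM, n = 3.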
The subject of series [3] is MCF7. Description: Induction of cell cycle arrest in human MCF7 cells assessed as accumulation at G2/M phase at 1 uM after 24 hrs by propidium iodide-staining based flow cytometry (reference value: 12.41%). The format is functional.
Series [4] relates to Mus musculus. The series can be described thus: Hypercalcemic effect in ICR mouse assessed as serum calcium levels at 5 ug/kg, ip administered for 7 days measured on day 8 post-dose by MTB-based assay (reference value: 7.05 mg/dl). Format: ADME, organism-based. The settings on record: in vivo, 0.005 mg/kg, 168 h. The essentials: (§2)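 Mice were dosed i.p. over a 7-day period and serum calcium was then measured. Each dose level was compared with a vehicle-treated control group (saline cited as the comparator). Data are mean ± SEM, n = 6 per group. Significance versus vehicle was reported at p < 0.05, 0.01 and 0.001.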

The nature of series [5]: Drug uptake in human MCF7 cells at 1 uM after 30 mins by HPLC analysis. Format: ADME, cell-based. The settings on record: mcf7, 0.5 h. In short, it runs like this: as §1
Series [6] deals with MCF7. The series can be described thus: Induction of apoptosis in human MCF7 cells assessed as necrotic cells at 1 uM after 24 hrs by Annexin V-FITC/propidium iodide-staining based flow cytometry (reference value: 0.031%). The format is functional.
Series [7] is described as follows: Half life in iv dosed Sprague-Dawley rat. The format is ADME, organism-based. The settings on record: in vivo.
Series [8] in a line: Drug metabolism in human MCF7 cells at 1 uM after 24 hrs by HPLC analysis. The format is ADME, cell-based. Conditions: read-out: Drug metabolism. The essentials:
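MCF7 cells were incubated 24 h with 1 µM compound, alongside a medium-only incubation without cells. Mixtures were extracted with chloroform/methanol (3:1, v/v) and quantified by HPLC. Mean ± SEM, n = 3.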

Series [9] deals with MCF7. The series can be described thus: Induction of cell cycle arrest in human MCF7 cells assessed as accumulation at G0/G1 phase at 1 uM after 24 hrs by propidium iodide-staining based flow cytometry (reference value: 56.03%). Format: functional.
The subject of series [10] is MCF7. Description: Induction of cell cycle arrest in human MCF7 cells assessed as accumulation at S phase at 1 uM after 24 hrs by propidium iodide-staining based flow cytometry (reference value: 31.55%). Format: functional.
The subject of series [11] is Mus musculus. Description: Hypercalcemic effect in ICR mouse at 0.5 ug/kg, ip administered for 7 days measured on day 8 post-dose by MTB-based assay relative to control. Format: ADME, organism-based. The settings on record: in vivo, 0.0005 mg/kg, 168 h. The essentials: as §2
In series [12] the test system is MCF7. The series can be described thus: Induction of apoptosis in human MCF7 cells assessed as late apoptotic cells at 1 uM after 24 hrs by Annexin V-FITC/propidium iodide-staining based flow cytometry (reference value: 0.062%). The format is functional.
Series [13] relates to MCF7. The series can be described thus: Induction of apoptosis in human MCF7 cells assessed as early apoptotic cells at 1 uM after 24 hrs by Annexin V-FITC/propidium iodide-staining based flow cytometry (reference value: 1.74%). The format is functional.

By half-life is commonly meant how long it takes for the measured level to halve. Turning to `C=C1/C(=C\C=C2/CCC[C@]3(C)[C@@H]([C@H](C)CCCC(C)(C)O)CC[C@@H]23)C[C@@H](O)C[C@@H]1O` [CALCITRIOL], the viability at 1 µM in the series with MCF7 [1] stood at 89.8%. Besides, the figures for the Drug uptake in series [2] and in series [5] were 6.5% and 10.4%, respectively. The Activity in the series with MCF7 [3] is 12.61%; in the series on Mus musculus [4], 11.04 mg/dL; with MCF7 [6] it was 0.15%; with MCF7 [9], 63.49%; with MCF7 [10], 23.9%; in the series on Mus musculus [11] it was “Non-Toxic”. Moreover, the Activity stood at 3.44% in the series on MCF7 [12] and 6.59% with MCF7 [13]. The compound further had a half-life in [7] of 4.27 h. The metabolised at 24 h, 1 µM in [8] was 27%.
